pEC50: −log10 of the molar value. ≈ marks a conversion by molar mass, not a printed value. Where “and” joins values, the source holds several entries; their conditions need not be identical. Equal entries are not always repeated. Calls of active or inactive are those of the source. The calls are words filed in the database; no cut-off is given here.
Legend:
[1] = tested on: Yersinia pseudotuberculosis; assay: Inhibition of type 3 secretion in Yersinia pseudotuberculosis at 10 uM by reporter gene assay
How it was run: (§1)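 Y. pseudotuberculosis T3S-linked reporter-gene screen, luminescence read on filter-based plate reader; compounds added from DMSO solutions. Tested at 10, 20, 50 and 100 µM, expressed as percent inhibition. EC50 taken from dose-response curves. Activity also checked with detergent present to exclude aggregation.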

[2] = tested on: Yersinia pseudotuberculosis; assay: Inhibition of type 3 secretion in Yersinia pseudotuberculosis at 20 uM by reporter gene assay; how it was run: as §1
[3] = tested on: Yersinia pseudotuberculosis; assay: Inhibition of type 3 secretion in Yersinia pseudotuberculosis at 50 uM by reporter gene assay; how it was run: as §1
[4] = tested on: Yersinia pseudotuberculosis; assay: Inhibition of type 3 secretion in Yersinia pseudotuberculosis at 100 uM by reporter gene assay; how it was run: as §1
[5] = tested on: Chlamydia trachomatis; assay: Antibacterial activity against Chlamydia trachomatis infected in HeLa cells at 50 uM up to 6 hrs; type: functional, organism-based
[6] = Cytotoxicity against human HeLa cells assessed as cell viability at 2 time MIC; type: cell-based; settings: read-out: Activity
[7] = tested on: Chlamydia trachomatis; assay: Antibacterial activity against Chlamydia trachomatis infected in HeLa cells; type: functional
How it was run: (§2)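 HeLa cells infected with C. trachomatis […] and incubated with compound in a dilution series, with a DMSO-treated control. Chlamydial inclusions are immunostained green and HeLa cells counterstained red. Inclusion size and number and HeLa cell morphology are judged by fluorescence microscopy. MIC is read from the absence of visible inclusions.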

[8] = molecular target: Tyrosine-protein phosphatase YopH (Yersinia pseudotuberculosis serotype I (strain IP32953)) (UniProt P08538); assay: Inhibition of Yersinia pseudotuberculosis phosphatase activity of secreted YopH at 10 uM
Sequence of Tyrosine-protein phosphatase YopH (Yersinia pseudotuberculosis serotype I (strain IP32953)) (P08538 whole entry): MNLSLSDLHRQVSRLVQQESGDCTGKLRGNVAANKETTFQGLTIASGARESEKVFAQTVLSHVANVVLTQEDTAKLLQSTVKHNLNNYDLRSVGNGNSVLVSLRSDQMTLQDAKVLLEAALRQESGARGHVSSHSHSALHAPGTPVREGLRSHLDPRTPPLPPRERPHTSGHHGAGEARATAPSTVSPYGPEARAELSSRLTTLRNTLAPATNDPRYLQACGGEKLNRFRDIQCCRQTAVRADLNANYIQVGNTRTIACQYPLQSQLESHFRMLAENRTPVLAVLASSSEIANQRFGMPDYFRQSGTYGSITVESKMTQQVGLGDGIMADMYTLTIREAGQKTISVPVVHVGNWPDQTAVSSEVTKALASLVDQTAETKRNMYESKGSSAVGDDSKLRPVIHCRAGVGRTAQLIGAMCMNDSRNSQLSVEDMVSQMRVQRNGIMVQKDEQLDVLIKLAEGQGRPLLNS
How it was run: (§3)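 Phosphatase activity of YopH secreted by Y. pseudotuberculosis, measured at 10, 20, 50 and 100 µM; expressed as percent inhibition. Some runs used HCl salt form.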

[9] = molecular target: Tyrosine-protein phosphatase YopH (Yersinia pseudotuberculosis serotype I (strain IP32953)) (UniProt P08538); assay: Inhibition of Yersinia pseudotuberculosis phosphatase activity of secreted YopH at 20 uM; how it was run: as §3
[10] = molecular target: Tyrosine-protein phosphatase YopH (Yersinia pseudotuberculosis serotype I (strain IP32953)) (UniProt P08538); assay: Inhibition of Yersinia pseudotuberculosis phosphatase activity of secreted YopH at 50 uM; how it was run: as §3
[11] = molecular target: Tyrosine-protein phosphatase YopH (Yersinia pseudotuberculosis serotype I (strain IP32953)) (UniProt P08538); assay: Inhibition of Yersinia pseudotuberculosis phosphatase activity of secreted YopH at 100 uM; how it was run: as §3
[12] = (§4) Inhibition of type 3 secretion in Yersinia pseudotuberculosis by reporter gene assay; how it was run: as §1
[13] = tested on: Yersinia pseudotuberculosis; assay: as §4; how it was run: as §1
[14] = molecular target: Tyrosine-protein phosphatase YopH (Yersinia pseudotuberculosis serotype I (strain IP32953)) (UniProt P08538); assay: Inhibition of Yersinia pseudotuberculosis phosphatase activity of secreted YopH; how it was run: as §3
[15] = tested on: Yersinia pseudotuberculosis; assay: Antibacterial activity against wild type Yersinia pseudotuberculosis infected in mouse J774 cells assessed as increase of host cell viability at 3.1 to 25 uM; type: functional, organism-based
How it was run: (§5)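 J774 macrophages infected with Y. pseudotuberculosis, wild-type (pIB102) or T3S-deficient mutant (pIB604); uninfected control included. Viability read with CalceinAM fluorescence (green conversion in healthy cells). 100% = uninfected cells given DMSO alone.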

[16] = tested on: Yersinia pseudotuberculosis; assay: Antibacterial activity against T3S deficient Yersinia pseudotuberculosis infected in mouse J774 cells assessed as increase of host cell viability at 3.1 to 25 uM; type: functional, organism-based; how it was run: as §5
[17] = tested on: J774; assay: Cytotoxicity against mouse J774 cells assessed as cell viability at 3.1 to 25 uM; type: cell-based; settings: j774, 25 µM
[18] = tested on: Chlamydia trachomatis; assay: Antibacterial activity against Chlamydia trachomatis infected in HeLa cells at 100 uM up to 6 hrs; type: functional, organism-based
[19] = tested on: Chlamydia trachomatis; assay: Antibacterial activity against Chlamydia trachomatis infected in HeLa cells assessed as reduction of inclusions size at 1.56 uM by fluorescence microscopy analysis; type: functional, organism-based; how it was run: as §2
[20] = tested on: HeLa; assay: Cytotoxicity against human HeLa cells assessed as visible inclusions by fluorescence microscopy; type: cell-based; how it was run: as §2
[21] = tested on: HeLa; assay: Cytotoxicity against human HeLa cells assessed as change in morphology by fluorescence microscopy; type: cell-based; how it was run: as §2

COc1c(CN2CCN(c3ccccc3)CC2)cc(Cl)c2cccnc12
inhibition [1]: inactive
inhibition [2]: inactive
inhibition [3]: inactive
inhibition [4]: inactive

Oc1c(CN2CCCCC2)cc(Cl)c2cccnc12
inhibition [1]: inactive
inhibition [2]: inactive
inhibition [3]: 8%
inhibition [4]: 12%

CCOc1ccccc1N1CCN(Cc2cc(Cl)c3cccnc3c2O)CC1
inhibition [1]: inactive
inhibition [2]: inactive
inhibition [3]: 37%
inhibition [4]: 89%

O=[N+]([O-])c1cc(CN2CCC(c3ccccc3)C2)c(O)c2ncccc12 (racemic)
Activity [5]: inactive
viability [6]: 92.1%
MIC [7]: 12.5 µM (≈ 4.37 µg/mL)
inhibition [1]: 54%
inhibition [2]: 79%
inhibition [3]: 95%
inhibition [4]: 98%
inhibition [8]: 47%
inhibition [9]: 64%
inhibition [10]: 68%
inhibition [11]: 69%
pEC50 [12]: 4.84
inhibition [13]: Dose-dependent effect
inhibition [14]: Dose-dependent effect
Activity [15]: Active
Activity [16]: inactive
Activity [17]: Toxic

Oc1c(CN2CCN(c3ccccn3)CC2)cc(Cl)c2cccnc12
inhibition [1]: inactive
inhibition [2]: inactive
inhibition [3]: 80%
inhibition [4]: 98%

CC1CN(Cc2cc([N+](=O)[O-])c3cccnc3c2O)CC(C)O1 (stereo not drawn)
inhibition [1]: inactive
inhibition [2]: inactive
inhibition [3]: 76%
inhibition [4]: 93%

Oc1c(CN2CCN(c3ccc(F)cc3)CC2)cc(Br)c2cccnc12
inhibition [1]: inactive
inhibition [2]: inactive
inhibition [3]: 78%
inhibition [4]: 89%

Cc1cccc(N2CCN(Cc3cc(Br)c4cccnc4c3O)CC2)c1
inhibition [1]: inactive
inhibition [2]: inactive
inhibition [3]: 41%
inhibition [4]: 81%

O=[N+]([O-])c1cc(CN2CCN(c3ccccc3)CC2)c(O)c2ccccc12
inhibition [1]: inactive
inhibition [2]: inactive
inhibition [3]: inactive
inhibition [4]: inactive

Oc1c(CN2CCN(c3ccccc3)CC2)cc(Cl)c2cccnc12
inhibition [1]: inactive
inhibition [2]: inactive
inhibition [3]: 14% and 22%

COc1ccccc1N1CCN(Cc2cc([N+](=O)[O-])c3cccnc3c2O)CC1
inhibition [1]: inactive
inhibition [2]: 25%
inhibition [3]: 77%
inhibition [4]: 85%

Oc1c(CN2CCN(c3ccc(F)cc3)CC2)ccc2cccnc12
inhibition [1]: inactive
inhibition [2]: inactive
inhibition [3]: 58%
inhibition [4]: 95%

COc1c(CN2CCN(c3ccccc3)CC2)cc(Br)c2cccnc12
inhibition [1]: inactive
inhibition [2]: inactive
inhibition [3]: inactive
inhibition [4]: inactive

Oc1c(CN2CCN(c3ccc(F)cc3)CC2)cc(Cl)c2cccnc12
inhibition [1]: inactive
inhibition [2]: inactive
inhibition [3]: 93%
inhibition [4]: 97%

O=[N+]([O-])c1cc(CN2CCN(c3ccccc3)CC2)c(O)c2ncccc12
Activity [18]: inactive
viability [6]: 66.3%
MIC [7]: 25 µM (≈ 9.11 µg/mL)
inhibition [1]: 66%
inhibition [2]: 88%
inhibition [3]: 94%
inhibition [4]: 97%
inhibition [8]: 49%
inhibition [9]: 73%
inhibition [10]: 77%
inhibition [11]: 79%
pEC50 [12]: 4.91
inhibition [13]: Dose-dependent effect
inhibition [14]: Dose-dependent effect
Activity [15]: Active
Activity [16]: inactive
Activity [17]: Toxic

O=[N+]([O-])c1cc(CN2CCN(c3ccc(F)cc3)CC2)c(O)c2ncccc12
Activity [18]: inactive
viability [6]: 90.2%
MIC [7]: 3.13 µM (≈ 1.2 µg/mL)
inhibition [8]: 17% and 38%
inhibition [9]: 56% and 66%
inhibition [10]: 88% and 81%
inhibition [11]: 94% and 83%
pEC50 [12]: 5.20
inhibition [13]: Dose-dependent effect
inhibition [14]: Dose-dependent effect
Activity [15]: Active
Activity [16]: inactive
Activity [17]: Toxic
Activity [19]: Active
Activity [20]: Non-toxic
Activity [21]: Non-toxic

O=[N+]([O-])c1ccc(O)c(CN2CCN(c3ccccc3)CC2)c1
inhibition [1]: inactive
inhibition [2]: inactive
inhibition [3]: inactive
inhibition [4]: inactive

CN1CCN(Cc2cc(Cl)c3cccnc3c2O)CC1
inhibition [1]: inactive
inhibition [2]: inactive
inhibition [3]: inactive
inhibition [4]: 48%

O=[N+]([O-])c1ccc(O)c(CN2CCN(c3ccc(Cl)cc3)CC2)c1
inhibition [1]: inactive
inhibition [2]: inactive
inhibition [3]: inactive
inhibition [4]: inactive

Reference: ChEMBL document CHEMBL2021762, “Derivatives of 8-hydroxyquinoline--antibacterial agents that target intra- and extracellular Gram-negative pathogens” (Bioorg Med Chem Lett, 2012)
